{
  "source": "paper PMC4094378",
  "about": "(European journal of medicinal chemistry, 2014)",
  "key": {"[1]": {"tested_on": "HeLa cells", "experiment": "Cell growth inhibitory activity", "type": "cell-based, human", "conditions": "read-out: IC50 HeLa; 72 h, MTT; mean ± SE", "how_it_was_run": "(§1)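 Jurkat, CEM and SEM cells were grown in RPMI-1640, and HeLa, MCF-7, HT-29 and LoVo in DMEM, each with 10% FBS and penicillin/streptomycin. Wells got 8 × 10^3 cells and were preincubated 18 h at 37 °C in 5% CO2. Test compound from a 10 mM DMSO stock was diluted in medium (final DMSO ≤0.25%) and applied for 72 h. Read-out was MTT. IC50 is the concentration giving 50% inhibition of proliferation, from dose–response curves of ≥3 independent experiments, mean ± SE.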"}, "[2]": {"tested_on": "HT-29 cells", "experiment": "Cell growth inhibitory activity", "type": "cell-based, human", "conditions": "read-out: IC50 HT-29; 72 h, MTT; mean ± SE", "how_it_was_run": "as §1"}, "[3]": {"tested_on": "LoVo cells", "experiment": "Cell growth inhibitory activity", "type": "cell-based, human", "conditions": "read-out: IC50 LoVo; 72 h, MTT; mean ± SE", "how_it_was_run": "as §1"}, "[4]": {"tested_on": "CEM cells", "experiment": "Cell growth inhibitory activity", "type": "cell-based, human", "conditions": "read-out: IC50 CEM; 72 h, MTT; mean ± SE", "how_it_was_run": "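Human T-cell leukemia cells grown in RPMI-1640 with 10% FBS, penicillin G 115 units/mL and streptomycin 115 μg/mL. 8 × 10^3 cells/well were preincubated 18 h at 37 °C, 5% CO2, then exposed to graded compound concentrations in complete medium from 10 mM DMSO stocks (final DMSO ≤0.25%) for 72 h at 37 °C. Viability was read by MTT, and IC50 is the concentration inhibiting proliferation by 50%.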"}, "[5]": {"tested_on": "Jurkat cells", "experiment": "Cell growth inhibitory activity", "type": "cell-based, human", "conditions": "read-out: IC50 Jurkat; 72 h, MTT; mean ± SE", "how_it_was_run": "as §1"}, "[6]": {"tested_on": "SEM cells", "experiment": "Cell growth inhibitory activity", "type": "cell-based, human", "conditions": "read-out: IC50 SEM; 72 h, MTT; mean ± SE", "how_it_was_run": "as §1"}, "[7]": {"tested_on": "MCF-7 cells", "experiment": "Cell growth inhibitory activity", "type": "cell-based, human", "conditions": "read-out: IC50 MCF-7; 72 h, MTT; mean ± SE", "how_it_was_run": "as §1"}, "[8]": {"tested_on": "panel of seven human cancer cell lines", "experiment": "Antiproliferative activity across the panel of seven cancer cell lines", "type": "cell-based", "conditions": "4′-methoxy replaced by 4′-ethoxy", "how_it_was_run": "as §1"}},
  "data": [
    {"substance": "2-Bromo-N-(4-{(1E)-3-oxo-3-[(4-ethoxyphenyl)amino] prop-1-en-1-yl}phenyl)-acrylamide [4j]", "values": [
      {"measurement": "IC50", "setting": "[1]", "result": "2000 ± 130", "unit": "nM"},
      {"measurement": "IC50", "setting": "[2]", "result": "3400 ± 300", "unit": "nM"},
      {"measurement": "IC50", "setting": "[3]", "result": "850 ± 30", "unit": "nM"},
      {"measurement": "IC50", "setting": "[4]", "result": "98 ± 33", "unit": "nM"},
      {"measurement": "IC50", "setting": "[5]", "result": "930 ± 120", "unit": "nM"},
      {"measurement": "IC50", "setting": "[6]", "result": "180 ± 40", "unit": "nM"},
      {"measurement": "IC50", "setting": "[7]", "result": "5500 ± 1000", "unit": "nM"},
      {"measurement": "fold reduction in activity vs 4i", "setting": "[8]", "result": "2–4 fold"}
    ]}
  ]
}
